High-throughput results from PubChem.
Hits are enriched below; roughly 2% of the tested compounds scored in any of these assays.
TRAIL sens C8 – caspase-8 TRAIL sensitization | NB7+C8 cells + TRAIL, ATPlite viability luminescence | inhibition (viability loss, TRAIL sensitization), % at 10 µM | actives 1% (n = 360,000) | AID 624354;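 active means compounds causing at least 50% loss of cell viability in the single-dose screen, relative to plate controls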
PPC-1+TRAIL kill – kills PPC-1 cancer cells in the presence of TRAIL. PPC-1 cells + TRAIL, ATPLite viability luminescence. actives 0.41% (n = 220,000). cell killing (% activity), % at 4 µM or 5 µM. AID 1443;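 active means cell killing above 50% in the first pass at 4 µM, then a duplicate retest at 5 µM averaging 50% or more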;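 further: plate controls were cells with TRAIL plus DMSO for no effect and medium-only wells lacking cells for full effect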
HSP90 refold inh – blocks HSP90-mediated luciferase refolding in reticulocyte lysate | Rabbit reticulocyte lysate, luciferase refolding luminescence, 3 h | inhibition, % at 5.6 µM | actives 0.91% (n = 290,000);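 active means inhibition above the screen-wide mean plus 3 SD, computed separately per campaign, cut at about 16% in these data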;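 further: 0% = DMSO wells and 100% = 60 µM geldanamycin wells; inhibitors lower the luminescence because luciferase stays unfolded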
FLuc inh counter – inhibits firefly luciferase, flagging false hits in luciferase inhibition screens; ATPLite firefly luciferase biochemical luminescence, 10 min; AID 1006; actives 1.5% (n = 200,000); inhibition, % at 10 µM; P08659;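 active means inhibition above about 50% when tested at 10 µM, limit read from the data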
Target sequence (P08659 whole entry, looked up): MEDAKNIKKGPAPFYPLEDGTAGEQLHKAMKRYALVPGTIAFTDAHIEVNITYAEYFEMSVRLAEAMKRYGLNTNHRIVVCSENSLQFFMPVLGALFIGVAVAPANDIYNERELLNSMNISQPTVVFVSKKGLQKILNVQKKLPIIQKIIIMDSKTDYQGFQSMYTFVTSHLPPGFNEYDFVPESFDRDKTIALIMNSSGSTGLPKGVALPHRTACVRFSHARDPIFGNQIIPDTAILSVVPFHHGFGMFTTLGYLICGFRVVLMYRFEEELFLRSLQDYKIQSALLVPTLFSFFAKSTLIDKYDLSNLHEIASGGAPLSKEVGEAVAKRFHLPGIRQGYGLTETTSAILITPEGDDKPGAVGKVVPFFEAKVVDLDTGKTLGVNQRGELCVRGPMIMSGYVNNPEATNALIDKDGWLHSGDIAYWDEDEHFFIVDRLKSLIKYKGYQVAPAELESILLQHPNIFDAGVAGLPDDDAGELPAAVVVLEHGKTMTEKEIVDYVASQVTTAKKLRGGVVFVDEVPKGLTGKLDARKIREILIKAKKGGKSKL
FLuc act counter – firefly luciferase counter-screen for stimulation assays; activation factor at 10 µM; P08659; ATPlite luciferase biochemical, luminescence, 10 min; 0 = ATP-free wells, 1 = DMSO control; AID 1027; 200,000 tested, under 10 active;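 active means luciferase activation factor, scaled between plate controls, of at least 2 with compound at 10 µM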
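System: Luciferase/luciferin detection reagent, cell-free biochemical luciferase assay | Medium: PBS buffer for ATP | Dosing: Test compounds dosed from 2 mM stocks in 100% DMSO | Timing: 10 min at ambient temperature | Signal: Luminescence measurement of luciferase light output | Evaluation: Luciferase activation, seen as luminescence increase over controls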
* = called active by the depositor; / = not tested or not shown.

SMILES	TRAIL sens C8	PPC-1+TRAIL kill	HSP90 refold inh	FLuc inh counter	FLuc act counter
COc1ccccc1N=C1NC(=O)/C(=C/c2ccc(N(C)C)cc2)S1	49*	/	-1	/	/
Cc1ccc(CN2C(=O)CSCC2(C)C(=O)Nc2c(C)cccc2C)cc1 (stereo not drawn)	-7	/	/	/	/
O=C(NC(=S)Nc1nc2ccccc2s1)c1ccco1	77*	11	-7	80*	0.2
O=C(CON=C1c2ccccc2-c2ccccc21)NC12CC3CC(CC(C3)C1)C2	-4	19	-2	-6	1.1
O=C(/C=C\Nc1ccc(Br)cc1)c1cccnc1	66*	47	-6	84*	0.2
CCOC(=O)c1ccc(OCC(=O)c2ccc(O)cc2O)cc1	43	32	11	59*	0.4
CC(Sc1nnc(NC2CCCCC2)s1)C(=O)Nc1ccc2c(c1)C(=O)c1ccccc1C2=O (stereo not drawn)	11	-12	-3	-2	1
Nc1cc(C(=O)OCC(=O)NNC(=O)c2cccs2)ccc1Cl	11	/	/	/	/
CC1CN(Cc2ccccc2)c2ccccc2NC1=S (stereo not drawn)	1	52*	-2	1	1
O=C(Nc1cccc(O)c1)c1cc(-c2ccco2)on1	1	26	17*	76*	0.2
Cc1ccn2c(C(=O)N/N=C/c3ccc(CNC(=O)C(=O)Nc4ccc(C)c(C)c4)o3)c(C)nc2c1	/	-1	4	23	0.8
Cc1cc2nc(-c3ccc(SCc4ccc(C(=O)O)cc4)nc3)[nH]c2cc1C	7	20	6	18	0.8
CCCn1c(=S)[nH]c2cc(C(=O)N3CCN(C4CCCCC4)CC3)ccc2c1=O	18	/	3	/	/
CCCCNC(=O)c1cn(C)c2ccc(S(=O)(=O)N3CC(C)CC(C)C3)cc2c1=O (stereo not drawn)	56*	/	0	/	/
CC(C)C[C@H]1CNC(=S)N1C[C@H]1CCCN1C[C@H](Cc1ccccc1)N1C[C@H](CC(C)C)N(CCc2ccccc2)C1=S	-21	/	/	/	/
COc1ccc(OC)c(NC(=O)c2cc(-c3cc(Cl)ccc3O)n[nH]2)c1	51*	7	-1	-5	1.1
Cc1[nH]n(-c2ccccc2)c(=O)c1/C=N/NC(=O)c1ccc(O)cc1O	42	/	-3	/	/
O=C1c2ccccc2C(=O)c2cc(N3CCCCC3)ccc21	86*	/	/	/	/
O=C1NC[C@H](CCCCN2C[C@H](Cc3ccc(O)cc3)N(CC3CCCCC3)C(=O)C2=O)N(CCc2ccc(O)cc2)C1=O	-5	/	/	/	/
O=C(COC(=O)c1ccc(Br)cc1)NCCc1ccccc1	29	16	1	-9	1.1
CCOC(=O)COc1ccc(-c2nnc(-c3ccccc3)o2)cc1	49*	32	-1	15	0.8
Cc1cc(C)cc(NS(=O)(=O)c2ccc3c(c2)c(=O)n(C)c(=O)n3C)c1	80*	17	3	-10	1.1
N/C(=N\OC(=O)c1ccc(F)cc1)c1ccccc1	1	6	-4	97*	0
Cc1ccc2oc(-c3ccccc3)c(C(=O)O)c(=O)c2c1	57*	28	2	6	0.9
CCOC(=O)[C@]12CCCC=C1N(Cc1ccc3c(c1)OCO3)C(=O)[C@H](CC(=O)N1CCC(c3ccccc3)CC1)C2	1	/	/	/	/
SMILES	TRAIL sens C8	PPC-1+TRAIL kill	HSP90 refold inh	FLuc inh counter	FLuc act counter
COc1cccc(NC(=S)N2CCCC2)c1	3	14	-4	2	1
CCCNC(=O)C1(C)CCCN(Cc2c3ccccc3nn2C)C1 (stereo not drawn)	-6	/	/	/	/
COc1ccc(C(=O)NCCn2cc(SCC(=O)Nc3nnc(C)s3)c3ccccc32)cc1	-1	/	17*	/	/
Cc1ccc(C(=O)/C=C/C(=O)c2ccc(C)cc2)cc1	-11	8	-4	2	1
CCOC(=O)C1=CCN(S(=O)(=O)c2ccccc2F)C1c1cccc(Cl)c1 (stereo not drawn)	4	/	/	/	/
Cc1ccc(S(=O)(=O)N(Cc2ccc([N+](=O)[O-])cc2)C(=O)N2CCN(C)CC2)cc1	13	/	/	/	/
O=C(/C=C/[C@H]1O[C@@H](n2ccc(=O)[nH]c2=O)[C@H](O)[C@@H]1O)NCCN1CCCC1	-9	/	/	/	/
O=C(CCNc1n[nH]c(=O)[nH]c1=O)N/N=C/c1ccc(C(F)(F)F)cc1	7	4	3	-4	1
CCN(CC)CCN(C(=O)Cn1nnc(-c2ccc(C)o2)n1)C(C(=O)NC1CCCC1)c1ccc(F)cc1 (stereo not drawn)	-8	/	-3	/	/
OCC1OC(n2cnc3c(NCc4ccco4)ncnc32)C(O)C1O (stereo not drawn)	59*	/	/	/	/
CC(/C=N/NC(=O)c1cccs1)=C\c1ccccc1	58*	21	1	76*	0.2
O=C1Nc2ccccc2N(C(=O)c2ccc(-c3ccccc3)cc2)C1c1nc2ccccc2[nH]1 (stereo not drawn)	74*	/	/	/	/
CCOc1cc(NC2CS(=O)(=O)CC2O)c(OCC)cc1NC(=O)c1ccccc1 (stereo not drawn)	51*	13	1	-8	1.1
c1ccc(-c2noc(-c3ccc4ccccc4c3)n2)cc1	55*	22	13	68*	0.3
Cc1cc(OC(=O)C(c2ccccc2)c2ccccc2)c([N+](=O)[O-])c(=O)[nH]1	-5	31	-1	-2	1
COc1ccc(N=Nc2n(C)c3ccccc3[n+]2C)cc1	/	92*	79*	/	/
O=C(NC1=NCCS1)c1sc2cc(Cl)cc(Cl)c2c1Cl	1	12	-4	-7	1.1
Cn1c(-c2ccccc2)c(C(=O)CCl)c2ccccc21	92*	21	2	-3	1
COc1cc(C2Nc3ccccc3C(=O)N2c2ccccc2OC)ccc1O (stereo not drawn)	3	14	-5	-2	1
O=C(COC(=O)C1CCC1)NCc1ccc(Cl)cc1Cl	-8	/	/	/	/
CCOc1ccc(-c2nc(-c3ccccc3C)no2)cc1	/	39	-2	54*	0.5
Cc1cc2nc(C(C)(C)C)c(CC3CCCCC3)n2c(C)c1Br	-6	/	/	/	/
CCOC(=O)c1sc(=NC(=O)c2ccccc2)n(C)c1C	14	38	-8	68*	0.3
CC(/C=N/NC(=O)c1cccnc1)=C\c1ccccc1	16	37	3	65*	0.4
Clc1ccccc1Nc1nnc(-c2ccncc2)s1	60*	64*	22*	82*	0.2
SMILES	TRAIL sens C8	PPC-1+TRAIL kill	HSP90 refold inh	FLuc inh counter	FLuc act counter
CCN1CCN(C2=C(NS(=O)(=O)c3ccccc3)C(=O)c3ccccc3C2=O)CC1	61*	/	1	/	/
Cc1c(C(N)=O)sc2ncn(CC(=O)NCCc3ccccc3)c(=O)c12	3	4	1	-8	1.1
Cn1c(/N=C/c2c[nH]c3ccccc23)nc2ccccc21	38	-7	2	88*	0.1
CC1=NN(c2ccc([N+](=O)[O-])cc2)C(=O)/C1=C\N(C)C	5	26	4	52*	0.5
COc1ccc(/C=N/Nc2cc(C)nc(-n3nc(C)cc3C)n2)c(OC)c1	55*	24	4	-4	1
CC(C)C[C@H]1CNC(=S)N1C[C@H]1CCCN1C[C@H](Cc1ccccc1)N1C[C@H](Cc2ccc(O)cc2)N(CC2CCCCC2)C1=S	68*	/	/	/	/
COc1cccc(CNC(=O)Cc2ccc(NC(=O)C3=C(C)OCCS3)cc2)c1	56*	/	-2	/	/
Cc1ccc(N=C2N=C(N)c3ccccc32)cc1C	0	/	-1	/	/
Cn1cc(C(=O)c2ccccc2)cc1-c1nc2ccccc2n1C	13	-1	-1	-8	1.1
Cc1cc(C(=O)COC(=O)c2ccc[nH]c2=O)c(C)n1C	33	26	12	38	0.6
